From ChEMBL document CHEMBL3763022, “Potent dual inhibitors of Plasmodium falciparum M1 and M17 aminopeptidases through optimization of S1 pocket interactions” (Eur J Med Chem, 2016)

Tests used:
[1] = Inhibition of recombinant Plasmodium falciparum M1 aminopeptidase using H-Leu-NHMec as substrate preincubated for 10 mins followed by addition of substrate by spectrofluorimetric analysis
Method in brief: (§1)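 E. coli-expressed enzymes, purified by Ni-NTA and size exclusion. Preincubation 10 min at 37°C with inhibitor: M1 in 100 mM Tris pH 8.0; M17 in 50 mM Tris pH 8.0, 2 mM CoCl2. Substrate H-Leu-NHMec kept below Km. Fluorescence ex 355/em 460 nm followed to steady-state velocity. Inhibitor range 500pM–500 μM. Ki from Dixon plots (1/V vs [I]).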

[2] = Inhibition of recombinant Plasmodium falciparum M17 aminopeptidase using H-Leu-NHMec as substrate preincubated for 10 mins followed by addition of substrate by spectrofluorimetric analysis; method in brief: as §1
Plasmodium falciparum [3] = experiment: Antiparasitic activity against Plasmodium falciparum 3D7 assessed as growth inhibition after 72 hrs by DAPI staining-based confocal image analysis; assay type: functional, organism-based; conditions: 3D7, 72 h
Method in brief: (§2)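 Sorbitol-synchronised ring-stage parasites in human O+ erythrocytes at 2% parasitaemia, 0.3% haematocrit, incubated 72 h at 37 °C (5% CO2) with three-step log serial dilutions from 20 μM top, 0.4% DMSO final. Staining with DAPI/saponin/Triton X/EDTA in PBS, confocal imaging, parasite count.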

HEK293 = experiment: Cytotoxicity against HEK293 cells assessed as cell viability after 72 hrs by resazurin assay; assay type: cell-based; conditions: human, hek293, 72 h
Method in brief: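 HEK293 cells in DMEM with 10% FCS, seeded at 2000 cells/well and left to adhere overnight. Compound dose response with top final 40 μM, 0.4% DMSO. Exposure 72 h at 37 °C, 5% CO2. Medium then replaced by 44 μM resazurin in serum-free DMEM for 4-6 h. Fluorescence read at ex/em 530/595 nm.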

Plasmodium falciparum [4] = experiment: Antiparasitic activity against Plasmodium falciparum Dd2 assessed as growth inhibition after 72 hrs by DAPI staining-based confocal image analysis; assay type: functional, organism-based; conditions: Dd2, 72 h; method in brief: as §2
Plasmodium falciparum [5] = experiment: Antiparasitic activity against chloroquine/quinine/pyrimethamine/sulfadoxine/NITD609-resistant Plasmodium falciparum Dd2 clone 2 assessed as growth inhibition after 72 hrs by DAPI staining-based confocal image analysis; assay type: functional, organism-based; conditions: Dd2, 72 h; method in brief: as §2

SMILES	Ki [1]	Ki [2]	IC50 (Plasmodium falciparum [3])	Activity (HEK293)	IC50 (Plasmodium falciparum [4])	IC50 (Plasmodium falciparum [5])
CC(C)(C)OC(=O)NC(C(=O)NO)c1ccc(-c2ccncc2)cc1 (configuration not stated)	0.91 µM	0.54 µM	–	–	–	–
CC(C)(C)OC(=O)NC(C(=O)NO)c1ccc(-c2cccc(F)c2)cc1 (configuration not stated)	0.95 µM	0.13 µM	–	–	–	–
CC(C)(C)C(=O)NC(C(=O)NO)c1ccc(-c2cccc(F)c2)cc1 (configuration not stated)	0.55 µM	0.0062 µM	0.162 µM	Non-toxic	0.226 µM	0.316 µM
Cn1cc(-c2ccc(CC(NC(=O)C(C)(C)C)C(=O)NO)cc2)cn1 (configuration not stated)	39 µM	0.74 µM	–	–	–	–
Cn1cc(-c2ccc(C(NC(=O)C(C)(C)C)C(=O)NO)cc2)cn1 (configuration not stated)	11 µM	0.0072 µM	–	–	–	–
CC(C)(C)C(=O)NC(C(=O)NO)c1ccc(Br)cc1 (configuration not stated)	0.065 µM	0.041 µM	0.169 µM	Non-toxic	0.194 µM	0.163 µM
CC(C)(C)OC(=O)NC(C(=O)NO)c1ccc(F)cc1 (configuration not stated)	5.3 µM	1.7 µM	–	–	–	–
CC(C)(C)C(=O)NC(C(=O)NO)c1ccc(-c2ccsc2)cc1 (configuration not stated)	0.64 µM	0.0091 µM	0.103 µM	Non-toxic	0.11 µM	0.1 µM
CC(C)(C)C(=O)NC(C(=O)NO)c1ccc(-c2cc(F)cc(F)c2)cc1 (configuration not stated)	0.58 µM	0.092 µM	0.144 µM	Non-toxic	0.239 µM	0.232 µM
CC(C)(C)OC(=O)NC(Cc1ccc(F)cc1)C(=O)NO (configuration not stated)	18 µM	2.8 µM	–	–	–	–
CC(C)(C)C(=O)NC(Cc1ccc(Br)cc1)C(=O)NO (configuration not stated)	87 µM	0.42 µM	–	–	–	–
CC(C)(C)C(=O)NC(Cc1ccc(F)cc1)C(=O)NO (configuration not stated)	63 µM	0.037 µM	–	–	–	–
CC(C)(C)OC(=O)NC(C(=O)NO)c1ccc(-c2ccccc2C(F)(F)F)cc1 (configuration not stated)	0.75 µM	0.12 µM	–	–	–	–
CC(C)(C)OC(=O)NC(C(=O)NO)c1ccc(-c2ccccc2)cc1 (configuration not stated)	37 µM	0.055 µM	–	–	–	–
Cn1cc(-c2ccc(CC(NC(=O)OC(C)(C)C)C(=O)NO)cc2)cn1 (configuration not stated)	120 µM	14 µM	–	–	–	–
CC(C)(C)OC(=O)NC(C(=O)NO)c1ccc(-c2ccccc2F)cc1 (configuration not stated)	0.95 µM	0.041 µM	0.633 µM	Non-toxic	–	–
CC(C)(C)OC(=O)NC(C(=O)NO)c1ccc(-c2cccnc2)cc1 (configuration not stated)	1.1 µM	0.22 µM	–	–	–	–
CC(C)(C)OC(=O)NC(Cc1ccc(Br)cc1)C(=O)NO (configuration not stated)	39 µM	7.7 µM	–	–	–	–
CC(C)(C)OC(=O)NC(Cc1ccc(-c2ccccc2)cc1)C(=O)NO (configuration not stated)	> 500 µM	5.2 µM	–	–	–	–
CC(C)(C)OC(=O)NC(C(=O)NO)c1ccc(-c2ccc(F)cc2)cc1 (configuration not stated)	100 µM	0.074 µM	–	–	–	–
CC(C)(C)OC(=O)NC(C(=O)NO)c1ccc(-c2cccc(/C(N)=N\O)c2)cc1 (configuration not stated)	1.1 µM	0.14 µM	0.679 µM	Non-toxic	–	–
